The text below walks through data of ChEMBL document CHEMBL1130213, “Synthesis and pharmacological characterization of aminocyclopentanetricarboxylic acids: new tools to discriminate between metabotropic glutamate receptor subtypes” (J Med Chem, 1997).

SMILES strings stand for the structures. pEC50: −log10 of the molar value. Some results are limits rather than exact numbers.

The target of assay [1] is T1, Metabotropic glutamate receptor 4 (Homo sapiens, UniProt Q14833). Nature of the assay: Agonist activity against Metabotropic glutamate receptor 4 expressed in HEK 293 cells was evaluated by measuring total inositol phosphate accumulation. The format is functional, cell-based, HEK293.
T1 sequence (Q14833 whole entry): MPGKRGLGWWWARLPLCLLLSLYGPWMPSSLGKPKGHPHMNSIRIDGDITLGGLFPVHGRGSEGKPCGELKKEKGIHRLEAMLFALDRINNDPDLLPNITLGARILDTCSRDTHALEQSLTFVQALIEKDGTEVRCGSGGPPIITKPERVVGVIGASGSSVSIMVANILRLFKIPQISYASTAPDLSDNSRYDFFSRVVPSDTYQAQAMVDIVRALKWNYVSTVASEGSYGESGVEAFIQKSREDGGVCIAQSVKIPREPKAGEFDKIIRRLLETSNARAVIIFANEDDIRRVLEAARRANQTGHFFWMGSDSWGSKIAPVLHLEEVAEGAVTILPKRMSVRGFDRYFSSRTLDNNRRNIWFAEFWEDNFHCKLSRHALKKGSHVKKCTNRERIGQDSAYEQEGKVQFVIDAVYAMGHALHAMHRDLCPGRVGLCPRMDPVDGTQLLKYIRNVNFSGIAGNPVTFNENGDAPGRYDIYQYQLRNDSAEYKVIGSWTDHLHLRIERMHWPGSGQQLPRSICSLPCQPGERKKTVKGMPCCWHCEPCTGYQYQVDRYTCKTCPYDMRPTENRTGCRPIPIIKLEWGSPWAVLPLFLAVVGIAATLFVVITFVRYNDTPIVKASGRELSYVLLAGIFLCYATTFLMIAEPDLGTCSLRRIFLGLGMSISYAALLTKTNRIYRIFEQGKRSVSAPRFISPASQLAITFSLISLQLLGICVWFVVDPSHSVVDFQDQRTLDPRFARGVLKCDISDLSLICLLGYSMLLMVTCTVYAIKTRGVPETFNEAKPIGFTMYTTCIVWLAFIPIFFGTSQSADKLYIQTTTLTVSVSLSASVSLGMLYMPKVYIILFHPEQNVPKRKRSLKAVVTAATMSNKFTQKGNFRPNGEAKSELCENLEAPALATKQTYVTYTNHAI
In assay [2] the target is Metabotropic glutamate receptor 1 (Homo sapiens, UniProt Q13255). Briefly: Agonist activity against Metabotropic glutamate receptor 1 expressed in HEK 293 cells was evaluated by measuring total inositol phosphate accumulation; No effect at 1 mM. Conditions: hek293. The format is functional, cell-based.
Sequence of Metabotropic glutamate receptor 1 (Q13255 whole entry): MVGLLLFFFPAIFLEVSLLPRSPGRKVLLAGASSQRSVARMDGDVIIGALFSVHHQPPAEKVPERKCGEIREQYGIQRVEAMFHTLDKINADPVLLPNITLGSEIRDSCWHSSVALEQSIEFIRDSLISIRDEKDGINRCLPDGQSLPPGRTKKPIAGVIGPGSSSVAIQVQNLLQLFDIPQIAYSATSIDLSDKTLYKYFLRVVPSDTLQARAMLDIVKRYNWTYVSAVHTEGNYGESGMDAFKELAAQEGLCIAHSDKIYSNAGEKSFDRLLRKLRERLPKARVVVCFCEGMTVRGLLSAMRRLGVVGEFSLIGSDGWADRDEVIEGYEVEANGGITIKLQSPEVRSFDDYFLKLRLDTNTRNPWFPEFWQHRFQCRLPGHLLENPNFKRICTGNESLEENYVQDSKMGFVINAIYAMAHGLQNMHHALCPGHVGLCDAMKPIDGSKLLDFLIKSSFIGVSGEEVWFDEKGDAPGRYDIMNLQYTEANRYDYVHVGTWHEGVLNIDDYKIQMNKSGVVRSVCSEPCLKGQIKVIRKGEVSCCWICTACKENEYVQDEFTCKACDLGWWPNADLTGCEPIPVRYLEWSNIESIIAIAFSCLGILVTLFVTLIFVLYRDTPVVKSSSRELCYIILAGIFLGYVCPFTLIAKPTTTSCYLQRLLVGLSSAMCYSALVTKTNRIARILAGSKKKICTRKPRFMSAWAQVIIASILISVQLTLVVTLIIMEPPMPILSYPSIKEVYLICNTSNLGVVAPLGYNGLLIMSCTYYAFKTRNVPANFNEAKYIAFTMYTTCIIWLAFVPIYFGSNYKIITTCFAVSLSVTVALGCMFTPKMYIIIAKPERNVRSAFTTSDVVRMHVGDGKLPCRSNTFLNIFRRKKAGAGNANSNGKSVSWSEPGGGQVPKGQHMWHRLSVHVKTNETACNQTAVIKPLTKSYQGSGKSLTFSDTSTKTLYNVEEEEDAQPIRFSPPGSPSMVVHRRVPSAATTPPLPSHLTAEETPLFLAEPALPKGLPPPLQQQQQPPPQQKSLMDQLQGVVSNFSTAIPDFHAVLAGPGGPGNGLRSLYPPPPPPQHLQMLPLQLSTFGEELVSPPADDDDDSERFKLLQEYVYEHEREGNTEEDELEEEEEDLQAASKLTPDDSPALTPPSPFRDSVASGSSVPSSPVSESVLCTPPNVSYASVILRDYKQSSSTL
Assay [3] concerns the target T2, Metabotropic glutamate receptor 2 (Homo sapiens, UniProt Q14416). Nature of the assay: Agonist activity against Metabotropic glutamate receptor 2 expressed in HEK 293 cells was evaluated by measuring total inositol phosphate accumulation; No effect at 1 mM. The format is functional, cell-based. Conditions: hek293.
Target sequence in this assay (Q14416 whole entry): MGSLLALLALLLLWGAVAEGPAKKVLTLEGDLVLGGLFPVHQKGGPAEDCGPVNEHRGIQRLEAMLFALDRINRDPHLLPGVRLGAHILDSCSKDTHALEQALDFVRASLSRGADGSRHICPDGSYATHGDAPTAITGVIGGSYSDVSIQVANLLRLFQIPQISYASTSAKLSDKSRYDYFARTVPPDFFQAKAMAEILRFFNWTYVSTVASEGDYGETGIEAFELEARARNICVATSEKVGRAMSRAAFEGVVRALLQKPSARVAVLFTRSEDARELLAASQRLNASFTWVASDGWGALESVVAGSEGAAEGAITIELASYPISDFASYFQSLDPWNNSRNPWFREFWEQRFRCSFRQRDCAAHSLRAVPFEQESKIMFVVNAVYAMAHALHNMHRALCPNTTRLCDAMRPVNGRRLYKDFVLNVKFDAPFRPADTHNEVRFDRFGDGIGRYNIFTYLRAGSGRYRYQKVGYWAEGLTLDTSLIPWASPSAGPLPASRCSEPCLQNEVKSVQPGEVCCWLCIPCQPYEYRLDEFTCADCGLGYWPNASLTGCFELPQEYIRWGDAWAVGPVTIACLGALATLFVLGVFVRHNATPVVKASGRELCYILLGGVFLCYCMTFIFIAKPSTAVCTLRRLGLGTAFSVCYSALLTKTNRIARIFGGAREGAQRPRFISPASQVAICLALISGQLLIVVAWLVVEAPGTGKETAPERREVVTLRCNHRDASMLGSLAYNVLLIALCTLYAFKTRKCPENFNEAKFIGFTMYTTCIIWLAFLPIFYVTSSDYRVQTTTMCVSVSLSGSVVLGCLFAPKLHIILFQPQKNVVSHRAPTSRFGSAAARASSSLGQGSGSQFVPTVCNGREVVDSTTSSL
In assay [4] the target is T2, Metabotropic glutamate receptor 2. Nature of the assay: Agonist activity against Metabotropic glutamate receptor 2 expressed in HEK 293 cells was evaluated by measuring total inositol phosphate accumulation. The format is functional, cell-based, HEK293. The method in brief:
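HEK 293 cells in DMEM with 10% fetal calf serum, electroporated with receptor plasmid (mGluR1a 0.3 μg, or mGluR2 2 μg co-expressed with Gqi9). Cells labeled overnight with [3H]myo-inositol, then stimulated 30 min with agonist in 10 mM LiCl. IP produced expressed over membrane radioactivity. Basal taken with glutamate pyruvate transaminase (1 unit/mL) plus 2 mM pyruvate. EC50 from logistic fit; triplicates.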
Target sequence in this assay (Q14416 whole entry): as above

The target of assay [5] is T1, Metabotropic glutamate receptor 4. Briefly: Agonist activity against Metabotropic glutamate receptor 4 expressed in HEK 293 cells was evaluated by measuring total inositol phosphate accumulation; No effect at 1 mM. The format is functional, cell-based. The note with it: hek293.
For assay [6], the target named is T2, Metabotropic glutamate receptor 2. Briefly: Antagonist activity against Metabotropic glutamate receptor 2 expressed in HEK 293 cells was evaluated by measuring total inositol phosphate accumulation; No effect at 1 mM. Format: functional, cell-based. The note with it: HEK293.
Target sequence in this assay (Q14416 19-872 limits assumed): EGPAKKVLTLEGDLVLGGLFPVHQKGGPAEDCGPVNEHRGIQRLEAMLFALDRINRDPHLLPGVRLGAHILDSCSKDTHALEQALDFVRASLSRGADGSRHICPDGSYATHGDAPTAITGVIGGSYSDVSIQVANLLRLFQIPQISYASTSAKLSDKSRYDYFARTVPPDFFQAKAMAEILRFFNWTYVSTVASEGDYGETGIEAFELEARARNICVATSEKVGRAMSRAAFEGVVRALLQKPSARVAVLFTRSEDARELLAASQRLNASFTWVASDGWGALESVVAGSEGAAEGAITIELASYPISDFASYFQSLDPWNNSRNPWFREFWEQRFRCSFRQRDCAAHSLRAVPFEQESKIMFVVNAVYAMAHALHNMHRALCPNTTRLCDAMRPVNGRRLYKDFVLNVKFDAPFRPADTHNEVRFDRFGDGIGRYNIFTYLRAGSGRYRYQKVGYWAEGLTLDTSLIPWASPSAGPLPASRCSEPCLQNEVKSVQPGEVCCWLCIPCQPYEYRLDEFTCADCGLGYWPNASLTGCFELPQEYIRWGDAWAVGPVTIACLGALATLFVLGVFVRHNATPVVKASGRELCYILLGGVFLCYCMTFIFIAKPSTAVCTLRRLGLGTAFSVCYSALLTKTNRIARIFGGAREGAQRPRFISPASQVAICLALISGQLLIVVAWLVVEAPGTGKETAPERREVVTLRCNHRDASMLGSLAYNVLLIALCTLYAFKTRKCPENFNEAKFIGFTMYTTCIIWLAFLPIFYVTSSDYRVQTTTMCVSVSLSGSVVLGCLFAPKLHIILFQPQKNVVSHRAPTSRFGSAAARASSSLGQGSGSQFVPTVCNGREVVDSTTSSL

`NC1(C(=O)O)C[C@H](C(=O)O)[C@@H](C(=O)O)C1`: the pEC50 – broadly, the negative decadic logarithm of the EC50, by convention in mol/L – in assay [1] was 5.06. Moreover, the EC50 entry in assay [2] and in assay [3] was “No effect” throughout.
In turn, `NC1(C(=O)O)CC(C(=O)O)C(C(=O)O)C1` (racemic) gave a pEC50 in assay [1] of 4.40. The EC50 result in assay [2] and in assay [3] was “No effect” throughout.
In assay [4], `N[C@]1(C(=O)O)CC[C@@H](C(=O)O)C1` had a pEC50 of under 3.00. For the same compound, the EC50 result in assay [5] was “No effect”.
On to `N[C@]1(C(=O)O)C[C@H](C(=O)O)[C@H](C(=O)O)C1`, for which the EC50 result in assay [2], in assay [3] and in assay [5] was “No effect” in each case.
Regarding `N[C@]1(C(=O)O)CC[C@H](C(=O)O)C1`, the pEC50 in assay [4] is 3.96.
Take `NC1(C(=O)O)C[C@@H](C(=O)O)[C@H](C(=O)O)C1`: the EC50 result in assay [2], in assay [3] and in assay [5] was “No effect” throughout.
`N[C@@]1(C(=O)O)CC[C@H](C(=O)O)C1`: in assay [4], the pEC50 is 4.89.
In turn, `N[C@@]1(C(=O)O)C[C@H](C(=O)O)[C@H](C(=O)O)C1` had a pEC50 in assay [1] of 5.14. Moreover, the EC50 entry in assay [2] and in assay [3] was “No effect” each time. In assay [6], the Kb result was “No effect”.
In assay [4], `N[C@@]1(C(=O)O)CC[C@@H](C(=O)O)C1` had a pEC50 of 4.74.
